Experimental findings from ChEMBL document CHEMBL5653631, “A Potent and Selective ULK1 Inhibitor Suppresses Autophagy and Sensitizes Cancer Cells to Nutrient Stress” (iScience, 2018) are described below.

A word on the inhibition: it is the change of the read-out against control, counted positive when it falls.

Test [1] deals with T1, Serine/threonine-protein kinase BRSK1 (Homo sapiens) (UniProt Q8TDC3).
T1 sequence (whole entry): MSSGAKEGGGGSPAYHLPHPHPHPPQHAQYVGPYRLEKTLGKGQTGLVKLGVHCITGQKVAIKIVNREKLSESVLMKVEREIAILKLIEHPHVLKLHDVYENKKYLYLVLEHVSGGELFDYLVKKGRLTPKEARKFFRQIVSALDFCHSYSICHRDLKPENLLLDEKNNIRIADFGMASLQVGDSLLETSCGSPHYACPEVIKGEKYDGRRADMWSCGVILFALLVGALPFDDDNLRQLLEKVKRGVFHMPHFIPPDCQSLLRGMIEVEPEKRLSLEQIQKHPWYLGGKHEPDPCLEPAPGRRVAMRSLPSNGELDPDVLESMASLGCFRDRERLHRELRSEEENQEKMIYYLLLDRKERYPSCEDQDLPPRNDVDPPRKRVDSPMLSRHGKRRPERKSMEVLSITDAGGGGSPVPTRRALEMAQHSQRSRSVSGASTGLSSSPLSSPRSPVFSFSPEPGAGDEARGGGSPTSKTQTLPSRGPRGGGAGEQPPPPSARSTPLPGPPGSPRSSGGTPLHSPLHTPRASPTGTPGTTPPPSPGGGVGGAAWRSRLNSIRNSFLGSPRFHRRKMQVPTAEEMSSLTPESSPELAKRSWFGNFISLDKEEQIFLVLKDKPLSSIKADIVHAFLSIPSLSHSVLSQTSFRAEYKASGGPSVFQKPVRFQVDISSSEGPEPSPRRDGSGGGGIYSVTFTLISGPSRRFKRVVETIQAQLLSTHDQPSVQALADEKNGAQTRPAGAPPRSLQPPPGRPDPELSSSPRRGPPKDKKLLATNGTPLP
The experiment in a line: Inhibition of human recombinant BRSK1 at 500 nM in presence of ATP by radiometric assay relative to control. Summed up: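 Recombinant human kinase panel (327 kinases) run as radiometric activity assays, each kinase in duplicate at one compound concentration. Activity remaining expressed relative to vehicle control; percent inhibition taken as 100% minus % activity remaining.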

In test [2] the target is T2, Testis-specific serine/threonine-protein kinase 3 (Homo sapiens) (UniProt Q96PN8).
T2 sequence (whole entry): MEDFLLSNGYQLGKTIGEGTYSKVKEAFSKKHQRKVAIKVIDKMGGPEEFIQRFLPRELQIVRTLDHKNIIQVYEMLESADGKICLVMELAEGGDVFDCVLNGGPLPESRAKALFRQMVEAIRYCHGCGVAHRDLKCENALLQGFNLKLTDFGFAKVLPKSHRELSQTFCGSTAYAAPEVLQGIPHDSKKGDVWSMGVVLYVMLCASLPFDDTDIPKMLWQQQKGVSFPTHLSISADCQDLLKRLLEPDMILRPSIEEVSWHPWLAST
In words: Inhibition of human recombinant TSSK3 at 500 nM in presence of ATP by radiometric assay relative to control.

The target of test [3] is T3, Dual specificity tyrosine-phosphorylation-regulated kinase 3 (Homo sapiens) (UniProt O43781).
T3 sequence (whole entry): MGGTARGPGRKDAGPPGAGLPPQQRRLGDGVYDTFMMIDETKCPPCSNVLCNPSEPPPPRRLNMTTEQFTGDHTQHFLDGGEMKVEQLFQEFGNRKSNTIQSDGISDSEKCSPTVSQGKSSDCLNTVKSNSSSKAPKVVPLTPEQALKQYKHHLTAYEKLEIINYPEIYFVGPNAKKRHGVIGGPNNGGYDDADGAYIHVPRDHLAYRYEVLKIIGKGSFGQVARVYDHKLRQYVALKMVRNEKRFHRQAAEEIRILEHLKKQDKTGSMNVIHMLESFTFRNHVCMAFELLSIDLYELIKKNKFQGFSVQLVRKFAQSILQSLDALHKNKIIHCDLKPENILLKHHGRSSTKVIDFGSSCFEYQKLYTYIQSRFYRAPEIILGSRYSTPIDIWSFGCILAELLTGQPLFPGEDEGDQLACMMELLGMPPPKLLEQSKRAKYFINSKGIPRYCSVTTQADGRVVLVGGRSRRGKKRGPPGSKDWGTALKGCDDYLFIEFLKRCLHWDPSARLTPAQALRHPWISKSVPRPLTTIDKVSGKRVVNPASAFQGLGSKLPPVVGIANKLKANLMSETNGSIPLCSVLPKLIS
In words: Inhibition of human recombinant DYRK3 at 15 nM related to control ULK1.

Test [4] addresses T4, Bone morphogenetic protein receptor type-2 (Homo sapiens) (UniProt Q13873).
T4 sequence (whole entry): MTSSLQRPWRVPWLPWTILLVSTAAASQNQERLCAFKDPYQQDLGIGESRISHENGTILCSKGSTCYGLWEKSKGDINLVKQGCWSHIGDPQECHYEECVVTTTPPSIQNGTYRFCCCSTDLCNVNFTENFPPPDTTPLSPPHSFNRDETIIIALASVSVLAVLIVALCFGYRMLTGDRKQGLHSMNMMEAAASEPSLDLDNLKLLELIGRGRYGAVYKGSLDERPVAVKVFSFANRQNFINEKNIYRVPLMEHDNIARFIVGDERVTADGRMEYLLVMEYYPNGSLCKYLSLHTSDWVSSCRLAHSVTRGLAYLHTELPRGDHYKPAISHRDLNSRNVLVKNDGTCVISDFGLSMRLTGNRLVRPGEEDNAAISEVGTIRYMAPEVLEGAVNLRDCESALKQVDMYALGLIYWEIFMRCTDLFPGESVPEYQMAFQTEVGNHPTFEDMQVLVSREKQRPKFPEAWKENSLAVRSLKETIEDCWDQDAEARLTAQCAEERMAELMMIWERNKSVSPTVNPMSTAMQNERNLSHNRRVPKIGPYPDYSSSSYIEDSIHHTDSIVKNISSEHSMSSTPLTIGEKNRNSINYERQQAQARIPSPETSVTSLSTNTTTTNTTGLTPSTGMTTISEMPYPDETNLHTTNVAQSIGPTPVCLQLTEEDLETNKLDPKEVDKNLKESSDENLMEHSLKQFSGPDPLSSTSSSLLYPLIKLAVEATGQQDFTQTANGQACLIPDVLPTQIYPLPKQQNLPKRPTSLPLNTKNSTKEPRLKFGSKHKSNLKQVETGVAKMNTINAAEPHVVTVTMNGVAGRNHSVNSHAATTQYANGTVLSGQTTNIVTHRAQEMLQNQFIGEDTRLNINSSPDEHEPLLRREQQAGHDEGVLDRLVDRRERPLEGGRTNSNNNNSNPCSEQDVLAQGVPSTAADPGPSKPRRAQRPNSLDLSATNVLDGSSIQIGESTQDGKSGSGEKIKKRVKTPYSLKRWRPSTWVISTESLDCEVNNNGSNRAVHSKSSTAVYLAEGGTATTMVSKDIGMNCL
In words: Inhibition of human recombinant BMPR2 at 15 nM in presence of ATP by radiometric assay relative to control. Summed up:
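Part of a radiometric in vitro activity panel of 327 recombinant human kinases. Each kinase was tested in duplicate at one inhibitor concentration. Activity remaining was expressed as a percentage of the vehicle control, and percent inhibition was taken as 100 minus that value.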

Test [5] concerns the target Serine/threonine-protein kinase SBK1 (Homo sapiens) (UniProt Q52WX2). In words: Inhibition of human recombinant SBK1 at 15 nM related to control ULK1.

Chain of Serine/threonine-protein kinase SBK1 (Homo sapiens) (Q52WX2 whole entry): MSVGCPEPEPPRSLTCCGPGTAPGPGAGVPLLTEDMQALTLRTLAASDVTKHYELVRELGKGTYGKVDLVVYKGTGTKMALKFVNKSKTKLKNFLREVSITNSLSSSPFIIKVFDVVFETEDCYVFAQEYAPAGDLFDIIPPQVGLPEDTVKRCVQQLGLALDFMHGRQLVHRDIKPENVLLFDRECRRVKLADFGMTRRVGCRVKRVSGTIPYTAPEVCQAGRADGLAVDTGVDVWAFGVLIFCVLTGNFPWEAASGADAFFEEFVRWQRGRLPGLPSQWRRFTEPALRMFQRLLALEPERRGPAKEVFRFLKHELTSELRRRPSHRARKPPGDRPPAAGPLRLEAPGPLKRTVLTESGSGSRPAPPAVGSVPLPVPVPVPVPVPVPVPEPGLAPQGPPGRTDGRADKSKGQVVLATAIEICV

As for `CNC(=O)c1ccccc1Oc1nc(Nc2cc(OC)c(OC)c(OC)c2)ncc1Br`, the inhibition was 2% in test [1] and 0% in test [2].
`CC(C)[C@H](NC(=O)c1cc(-c2cnn3cc(-c4ccc(OCCN5CCCCC5)cc4)cnc23)cs1)C(F)(F)F`: the fold change (FC) in test [3] turned out to be 0.26; in test [5], 0.06. Also, in test [4], the inhibition is 5%.
